Consider 14 molecules from ChEMBL document CHEMBL2163274, “Heterocyclic methylsulfone hydroxamic acid LpxC inhibitors as Gram-negative antibacterial agents” (Bioorg Med Chem Lett, 2012).

Converted amounts (≈) assume the structure as drawn.

The test system of data set [1] is Pseudomonas aeruginosa. In words: Antibacterial activity against Pseudomonas aeruginosa PA7. Type of data set: functional. An outline of the steps: (§1)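 MIC in µg/ml against P. aeruginosa strains with fully functioning efflux pumps. PAO1 is wild type and efflux pump competent.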
The test system of data set [2] is Pseudomonas aeruginosa. Description: Antibacterial activity against quinolone-resistant Pseudomonas aeruginosa PA3060. Type of data set: functional. The gist of the method:
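MIC (µg/ml) against quinolone-resistant P. aeruginosa PA-3060, run alongside efflux-competent strains PAO1 and PA-7 and the multi-efflux-pump knockout PA-3919. Some analogs were tested as racemates.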

Data set [3] can be described thus: Lipophilicity, log D of the compound at pH 7.4. Type of data set: physicochemical. Conditions: buffer.
The test system of data set [4] is Pseudomonas aeruginosa. Description: Antibacterial activity against multi efflux pump knock out Pseudomonas aeruginosa PA3919. Type of data set: functional. An outline of the steps:
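MIC in µg/ml against P. aeruginosa PA-3919, which lacks multiple efflux pumps. The strain is used to tell whether a compound is a substrate of these pumps.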

Data set [5] deals with T1, UDP-3-O-acyl-N-acetylglucosamine deacetylase (Pseudomonas aeruginosa, UniProt B5ATN6).
T1 sequence (B5ATN6 whole entry): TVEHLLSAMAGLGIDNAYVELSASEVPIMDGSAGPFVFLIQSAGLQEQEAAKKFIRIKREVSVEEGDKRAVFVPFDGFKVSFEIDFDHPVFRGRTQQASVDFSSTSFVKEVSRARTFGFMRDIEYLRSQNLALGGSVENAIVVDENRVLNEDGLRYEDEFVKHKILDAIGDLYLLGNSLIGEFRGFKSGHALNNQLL
Description: Inhibition of Pseudomonas aeruginosa LpxC.

For data set [6], the system named is Pseudomonas aeruginosa. Description: Antibacterial activity against Pseudomonas aeruginosa PAO1. Type of data set: functional. An outline of the steps:
as §1

In data set [7] the test system is Pseudomonas aeruginosa. In words: Antibacterial activity against Pseudomonas aeruginosa. Type of data set: functional.
The next data set concerns Escherichia coli. Description: Antibacterial activity against Escherichia coli. Type of data set: functional.
For a further data set, the system named is Klebsiella pneumoniae. In words: Antibacterial activity against Klebsiella pneumoniae. Type of data set: functional.
A further data set relates to Acinetobacter baumannii. Description: Antibacterial activity against Acinetobacter baumannii. Type of data set: functional.
The nature of data set [8]: Fraction unbound in human plasma. Type of data set: ADME, cell-free.

Regarding `C[C@@](CCc1ccc(-c2ccccc2)cc1)(C(=O)NO)S(C)(=O)=O`, the minimal inhibitory concentration (MIC) in the data set on Pseudomonas aeruginosa [1] and with Pseudomonas aeruginosa [2] was 1 µg/mL (≈ 2.88 µM) in each case. Besides, the logD – broadly, the decadic logarithm of the distribution of all forms, ionised or not, between an organic phase and buffer at a given pH – in data set [3] is 2.24.

In the case of `C[C@@](CCn1ccc(-c2ccccc2)cc1=O)(C(=O)NO)S(C)(=O)=O`, the values for the MIC in the data set on Pseudomonas aeruginosa [1], against Pseudomonas aeruginosa [2] and with Pseudomonas aeruginosa [4] were 1 µg/mL (≈ 2.74 µM), 2 µg/mL (≈ 5.49 µM) and 0.06 µg/mL (≈ 0.165 µM), respectively. This molecule also yielded a logD in data set [3] of 0.8.

As to `C[C@@](CCn1cc(-c2cccc(Cl)c2Cl)nn1)(C(=O)NO)S(C)(=O)=O`, the IC50 (in general, the midpoint of a concentration-inhibition curve) in data set [5] is 1.95 nM. Besides, the MIC (commonly the lowest concentration found to suppress growth) is 4 µg/mL (≈ 9.82 µM) with Pseudomonas aeruginosa [1], 4 µg/mL (≈ 9.82 µM) against Pseudomonas aeruginosa [2], below 0.06 µg/mL against Pseudomonas aeruginosa [4] and 2 µg/mL (≈ 4.91 µM) in the data set with Pseudomonas aeruginosa [6].

As to `COc1ccc(-c2cn(CC[C@](C)(C(=O)NO)S(C)(=O)=O)nn2)c(Cl)c1`, the IC50 in data set [5] amounted to 4.71 nM. The MIC with Pseudomonas aeruginosa [1] came to 8 µg/mL (≈ 19.9 µM); against Pseudomonas aeruginosa [2] it was 8 µg/mL (≈ 19.9 µM); in the data set on Pseudomonas aeruginosa [4], 0.125 µg/mL (≈ 0.31 µM); with Pseudomonas aeruginosa [6], 8 µg/mL (≈ 19.9 µM).

The molecule `C[C@@](CCn1cc(-c2cccc(F)c2F)nn1)(C(=O)NO)S(C)(=O)=O` returned an IC50 in data set [5] of 8.08 nM. Also, the MIC with Pseudomonas aeruginosa [1] was determined as 4 µg/mL (≈ 10.7 µM); in the data set with Pseudomonas aeruginosa [2], 8 µg/mL (≈ 21.4 µM); with Pseudomonas aeruginosa [4], 0.125 µg/mL (≈ 0.334 µM); in the data set with Pseudomonas aeruginosa [6], 4 µg/mL (≈ 10.7 µM).

In [5], `COc1ccc(-c2cc(CC[C@](C)(C(=O)NO)S(C)(=O)=O)no2)c(F)c1` gave an IC50 of 2.32 nM. Also, the MIC against Pseudomonas aeruginosa [1] was found to be 0.5 µg/mL (≈ 1.29 µM); in the data set with Pseudomonas aeruginosa [2] it was 1 µg/mL (≈ 2.59 µM); in the data set with Pseudomonas aeruginosa [4], 0.125 µg/mL (≈ 0.323 µM); in the data set with Pseudomonas aeruginosa [6], 0.5 µg/mL (≈ 1.29 µM).

`COc1ccc(-c2cc(CC[C@](C)(C(=O)NO)S(C)(=O)=O)on2)c(F)c1` returned an IC50 in data set [5] of 4.4 nM. For the same molecule, the MIC against Pseudomonas aeruginosa [1] was 2 µg/mL (≈ 5.18 µM); against Pseudomonas aeruginosa [2] it was 2 µg/mL (≈ 5.18 µM); against Pseudomonas aeruginosa [4] it was below 0.06 µg/mL; in the data set with Pseudomonas aeruginosa [6], 1 µg/mL (≈ 2.59 µM). Also, the MIC90 – broadly, the lowest concentration that inhibits either 90% of growth or 90% of the strains tested, depending on the study – came to 4 µg/mL (≈ 10.4 µM) in the data set on Pseudomonas aeruginosa [7], 4 µg/mL (≈ 10.4 µM) with Escherichia coli, 8 µg/mL (≈ 20.7 µM) in the data set on Klebsiella pneumoniae and 32 µg/mL (≈ 82.8 µM) with Acinetobacter baumannii. The same molecule yielded a logD in data set [3] of 1.23. Also, the fraction unbound (commonly the share of the substance not bound to proteins or other matrix) in data set [8] amounted to 0.072.

As to `COc1cccc(-c2cc(CC[C@](C)(C(=O)NO)S(C)(=O)=O)on2)c1F`, the IC50 in [5] was found to be 5.32 nM. For the same molecule, the MIC with Pseudomonas aeruginosa [1] was 4 µg/mL (≈ 10.4 µM); against Pseudomonas aeruginosa [2] it was 8 µg/mL (≈ 20.7 µM); in the data set with Pseudomonas aeruginosa [4], below 0.06 µg/mL; with Pseudomonas aeruginosa [6], 2 µg/mL (≈ 5.18 µM).

Regarding `C[C@@](CCc1cc(-c2ccccc2)on1)(C(=O)NO)S(C)(=O)=O`, in [5], half-maximal inhibition (IC50) required 0.511 nM. The MIC with Pseudomonas aeruginosa [1] was 0.5 µg/mL (≈ 1.48 µM); against Pseudomonas aeruginosa [2], 1 µg/mL (≈ 2.96 µM); against Pseudomonas aeruginosa [4], below 0.06 µg/mL; against Pseudomonas aeruginosa [6] it was 0.5 µg/mL (≈ 1.48 µM). Besides, the MIC90 with Pseudomonas aeruginosa [7] is 2 µg/mL (≈ 5.91 µM); against Escherichia coli, 4 µg/mL (≈ 11.8 µM); in the data set with Klebsiella pneumoniae, 32 µg/mL (≈ 94.6 µM); in the data set on Acinetobacter baumannii it was above 32 µg/mL. Further, the logD in [3] was 1.31. This molecule also displayed a fraction unbound in data set [8] of 0.016.

`C[C@@](CCn1cc(-c2ccccc2)nn1)(C(=O)NO)S(C)(=O)=O`: the IC50 in data set [5] amounted to 0.85 nM. The MIC with Pseudomonas aeruginosa [1] was 2 µg/mL (≈ 5.91 µM); against Pseudomonas aeruginosa [2], 4 µg/mL (≈ 11.8 µM); in the data set on Pseudomonas aeruginosa [4] it was 0.03 µg/mL (≈ 0.0887 µM); in the data set with Pseudomonas aeruginosa [6] it was 1 µg/mL (≈ 2.96 µM).

In the case of `C[C@@](CCn1cc(-c2ccccc2)cn1)(C(=O)NO)S(C)(=O)=O`, in data set [5], the IC50 came out at 1.61 nM. The minimum inhibitory concentration (MIC) is 1 µg/mL (≈ 2.96 µM) against Pseudomonas aeruginosa [1], 2 µg/mL (≈ 5.93 µM) in the data set on Pseudomonas aeruginosa [2], 0.015 µg/mL (≈ 0.0445 µM) in the data set with Pseudomonas aeruginosa [4] and 0.5 µg/mL (≈ 1.48 µM) against Pseudomonas aeruginosa [6]. Also, the MIC90 in the data set with Pseudomonas aeruginosa [7] was 4 µg/mL (≈ 11.9 µM); with Escherichia coli, 32 µg/mL (≈ 94.8 µM); with Klebsiella pneumoniae, above 64 µg/mL; in the data set on Acinetobacter baumannii it was above 256 µg/mL. The molecule further registered a logD in data set [3] of 1.04. In data set [8], this molecule registered a fraction unbound of 0.048.

Regarding `C[C@@](CCc1cc(-c2ccccc2)no1)(C(=O)NO)S(C)(=O)=O`, it took 3.02 nM to reach half-maximal inhibition in data set [5] (IC50). Further, the MIC against Pseudomonas aeruginosa [1] was 1 µg/mL (≈ 2.96 µM); with Pseudomonas aeruginosa [2] it was 2 µg/mL (≈ 5.91 µM); in the data set on Pseudomonas aeruginosa [4] it was below 0.06 µg/mL; with Pseudomonas aeruginosa [6], 0.5 µg/mL (≈ 1.48 µM). The MIC90 in the data set on Pseudomonas aeruginosa [7] is 2 µg/mL (≈ 5.91 µM); in the data set on Escherichia coli, 1 µg/mL (≈ 2.96 µM); in the data set with Klebsiella pneumoniae, 4 µg/mL (≈ 11.8 µM); against Acinetobacter baumannii it was above 32 µg/mL. This molecule came in with a logD in data set [3] of 0.99. This molecule also registered a fraction unbound in data set [8] of 0.013.

Consider `C[C@@](CCn1cc(-c2ccc(Cl)cc2F)nn1)(C(=O)NO)S(C)(=O)=O`, for which half-maximal inhibition in data set [5] (IC50) required 0.657 nM. For the same molecule, the MIC came to 1 µg/mL (≈ 2.56 µM) with Pseudomonas aeruginosa [1], 1 µg/mL (≈ 2.56 µM) in the data set on Pseudomonas aeruginosa [2], 0.008 µg/mL (≈ 0.0205 µM) against Pseudomonas aeruginosa [4] and 0.5 µg/mL (≈ 1.28 µM) with Pseudomonas aeruginosa [6]. For the same molecule, the MIC90 against Pseudomonas aeruginosa [7] is 1 µg/mL (≈ 2.56 µM); against Escherichia coli, 1 µg/mL (≈ 2.56 µM); against Klebsiella pneumoniae it was 2 µg/mL (≈ 5.12 µM); with Acinetobacter baumannii, above 32 µg/mL. Moreover, the logD in [3] turned out to be 1.34.

With `C[C@@](CCn1cc(-c2ccc(Cl)c(F)c2)nn1)(C(=O)NO)S(C)(=O)=O`, the IC50 in data set [5] is 0.912 nM. Besides, the MIC against Pseudomonas aeruginosa [1] was determined as 2 µg/mL (≈ 5.12 µM); against Pseudomonas aeruginosa [2] it was 2 µg/mL (≈ 5.12 µM); in the data set on Pseudomonas aeruginosa [4], 0.06 µg/mL (≈ 0.154 µM); in the data set with Pseudomonas aeruginosa [6], 2 µg/mL (≈ 5.12 µM).
